Experimental data gathered from unrelated publications.
Lines come from different studies, so protocols differ.
PIK3CA E545A: Phosphatidylinositol 4,5-bisphosphate 3-kinase catalytic subunit alpha isoform (PIK3CA, Homo sapiens, UniProt P42336, E545A)
PIK3CA E542K: Phosphatidylinositol 4,5-bisphosphate 3-kinase catalytic subunit alpha isoform (PIK3CA, Homo sapiens, UniProt P42336, E542K)
PIK3CA: Phosphatidylinositol 4,5-bisphosphate 3-kinase catalytic subunit alpha isoform (PIK3CA, Homo sapiens, UniProt P42336)
PIK3CA H1047Y: Phosphatidylinositol 4,5-bisphosphate 3-kinase catalytic subunit alpha isoform (PIK3CA, Homo sapiens, UniProt P42336, H1047Y)
PIK3CA Q546K: Phosphatidylinositol 4,5-bisphosphate 3-kinase catalytic subunit alpha isoform (PIK3CA, Homo sapiens, UniProt P42336, Q546K)
PIK3CA H1047L: Phosphatidylinositol 4,5-bisphosphate 3-kinase catalytic subunit alpha isoform (PIK3CA, Homo sapiens, UniProt P42336, H1047L)
PIK3CA C420R: Phosphatidylinositol 4,5-bisphosphate 3-kinase catalytic subunit alpha isoform (PIK3CA, Homo sapiens, UniProt P42336, C420R)

Compound | target | observed | technique | tested at | remaining binding
CN(C)c1nccc(-c2cnc3ncccn23)n1 | Phosphatidylinositol 4,5-bisphosphate 3-kinase catalytic subunit alpha isoform (PIK3CA, Homo sapiens, UniProt P42336, I800L) | binding |  | 1 µM | 63%
CN(C(=O)c1ccccc1)c1cc(N(C)c2ccc3c(c2)CCc2ccc(C(=O)NCCN4CCOCC4)cc2C3=O)ccc1F | PIK3CA E545A | cell-free assay | competition with immobilised ligand | 1 µM | 100%
CCN1CCN(Cc2ccc(C(=O)Nc3ccc(C)c(Oc4ccc5c(c4)CC(=O)N5)c3)cc2C(F)(F)F)CC1 | PIK3CA E542K | binding | competition with immobilised ligand | 1 µM | 100%
CS(=O)(=O)N1CCCC(NC(=O)[C@H](CCC2CCCCC2)NC(=O)c2ccc(CNC(=O)c3cnc4ccccn34)cc2)C1 (stereo partly drawn) | PIK3CA | binding | competition with immobilised ligand | 1 µM | 37%
CN(C)c1ncc(F)c(-c2cnn3ncccc23)n1 | PIK3CA E542K | binding |  | 1 µM | 69%
Cc1c(C(=O)O)cc(-c2ccc(C3CCNCC3)cc2)c2ccc(-c3ccc(C(F)(F)F)cc3)cc12 | PIK3CA H1047Y | cell-free assay | competition with immobilised ligand | 1 µM | 100%
COc1cnc(Nc2cccc(S(N)(=O)=O)c2)nc1N1CCN(c2ccccc2)CC1 | PIK3CA | binding | competition with immobilised ligand | 1 µM | 98%
C[C@@H]1CCN(c2nccc(-c3cnn4ncccc34)n2)C1 | PIK3CA Q546K | binding |  | 1 µM | 79%
O=C(O)[C@@H]1[C@@H](Cn2nnc3ccccc3c2=O)CC[C@H]1C(=O)c1ccc(OCCC2CCOCC2)cc1 | PIK3CA Q546K | cell-free assay | competition with immobilised ligand | 1 µM | 86%
O=C(NCCCN1CCOCC1)c1ccc(Nc2nccc(-c3cc4ccccc4s3)n2)cc1 | PIK3CA H1047L | binding | competition with immobilised ligand | 1 µM | 90%
c1cnn2ncc(-c3ccnc(N4CCC45COC5)n3)c2c1 | PIK3CA | binding |  | 1 µM | 79%
C=CC(=O)N1CCC(C(=O)NCC(=O)N2CCN(c3nc(-c4cnc(N)nc4C(F)F)nc(N4CCOCC4)n3)CC2)CC1 | PIK3CA Q546K | binding | competition with immobilised ligand | 1 µM | 0%
CN1CCN(c2ccc(Nc3nccc(-c4ccccc4)n3)cc2C(F)(F)F)CC1 | Phosphatidylinositol 4,5-bisphosphate 3-kinase catalytic subunit alpha isoform (PIK3CA, Homo sapiens, UniProt P42336, M1043I) | binding |  | 10 µM | 92%
O=C(Nc1c[nH]nc1C(=O)NC1CCNCC1)c1cc(F)cc(F)c1 | PIK3CA H1047Y | binding | competition with immobilised ligand | 1 µM | 100%
CN(c1nccc(-c2cnn3ncccc23)n1)C1CC1 | PIK3CA C420R | binding |  | 1 µM | 100%
Cc1cnc(Nc2ccc(C(=O)N3CCC(N4CCCC4)CC3)cc2)nc1-c1cc2ccccc2s1 | PIK3CA H1047Y | binding | competition with immobilised ligand | 1 µM | 65%
CCC(=O)N[C@@H]1CC[C@H](C(=O)N(C)c2ccc(-c3nc4ccccc4o3)cc2)C1 | PIK3CA | cell-free assay | competition with immobilised ligand | 1 µM | 88%
CNC(=O)[C@@H]1CC[C@@H](n2c(-c3ccc4cnccc4c3)nc3ccc(C(=O)NCc4cccc(C(N)=O)c4)cc32)C1 | PIK3CA C420R | binding | competition with immobilised ligand | 1 µM | 90%
COCCOc1nc(-c2ccc(Cl)nc2)nc2c1CN(C(=O)c1ncn3ccccc13)CC2 | PIK3CA E545A | cell-free assay | competition with immobilised ligand | 0.1 µM | 100%
O=C(c1ccc(Nc2nccc(-c3cc4ccccc4s3)n2)cc1)N1CCC(N2CCCC2)CC1 | PIK3CA C420R | binding | competition with immobilised ligand | 1 µM | 88%
Cc1nccc(COC(=O)N2C[C@@H]3[C@@H](CNC(=O)c4ccc5[nH]nnc5c4)[C@@H]3C2)n1 | PIK3CA H1047Y | cell-free assay | competition with immobilised ligand | 1 µM | 82%
COc1ncc2cc3ccccc3nc2c1C#N | PIK3CA E545A | cell-free assay | competition with immobilised ligand | 5 µM | 99%
O=c1nc(-c2ccccn2)sc2ccccc12 | PIK3CA H1047Y | cell-free assay | competition with immobilised ligand | 1 µM | 94%
N[C@@H]1CCN(c2nccc(-c3cnn4ncccc34)n2)C1 | PIK3CA H1047L | binding |  | 1 µM | 100%
